# High-throughput results deposited in PubChem by Sanford-Burnham Center for Chemical Genomics.
# CSN inh = CSN deneddylation inhibition; AID 651999; actives 0.38% (n = 360,000); Purified CSN, SCF-Nedd8-OG deneddylation, fluorescence polarization; Q92905; inhibition, % at 12.5 µM;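 active = pattern-corrected inhibition above about 35%, with an unprinted fluorescence ratio check between 0.5 and 1.5, limit read from the data, passing the limit was not always enough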;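 also: 0% = enzyme with substrate and 100% = substrate without enzyme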
# Target sequence (Q92905 whole entry, looked up, one chain of several): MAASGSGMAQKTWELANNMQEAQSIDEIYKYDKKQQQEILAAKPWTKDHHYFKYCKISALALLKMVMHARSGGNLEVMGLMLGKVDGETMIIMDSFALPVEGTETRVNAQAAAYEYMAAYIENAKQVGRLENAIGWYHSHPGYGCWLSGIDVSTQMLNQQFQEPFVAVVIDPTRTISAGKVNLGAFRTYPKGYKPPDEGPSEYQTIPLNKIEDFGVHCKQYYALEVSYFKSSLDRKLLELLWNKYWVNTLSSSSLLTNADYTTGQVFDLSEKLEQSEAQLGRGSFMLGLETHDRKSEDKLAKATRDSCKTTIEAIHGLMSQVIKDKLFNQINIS
#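 Assay system: purified human Csn5 enzyme expressed in HEK293T cells; measure: % inhibition; also added: SCFSkp2-Nedd8OG substrate at 10 nM final; technique: fluorescence polarization; times: reaction 90 min, room temperature; medium: Tris buffer pH 7.5, NaCl, DTT, Tween-20, trehalose, ovalbumin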
# MT1-MMP act inh = inhibitors of human MT1-MMP activation; P50281; HT1080 RFP-PRO-GFP cells, GFP/RFP ratio fluorescence, overnight; percent of plate control window, DMSO zero; GFP/RFP ratio change, % at 20 µM; actives 0.061% (n = 360,000);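 active = GFP/RFP ratio change of at least 30% with cell ATP level not reduced by more than half and red fluorescence within 50% of control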
#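 Test system: HT1080 cells expressing an RFP-PRO-GFP fluorescent reporter construct / Compound dosing: single-point 20 µM compound, 1% DMSO / Schedule: cells overnight before dosing, compound overnight, 37 °C, 5% CO2 / Evaluation: GFP/RFP fluorescence ratio / Control set: DMSO and RFP-L50D-GFP cell wells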
# DNMT1 block = inhibitors of human DNMT1; inhibition (reported as % activation of signal), % at 10 µM; DNMT1 molecular beacon, Hinp1I cleavage, fluorescence; AID 588458; actives 0.83% (n = 360,000); P26358; in the data active = inhibition above about 50%
# Rpn11 inh = blocks the human proteasome subunit Rpn11. inhibition, % at 20 µM. human 26S proteasome, Ub4-pepOG fluorescence polarization; 20S core pre-blocked with epoxomicin. AID 588493. O00487. actives 0.59% (n = 360,000);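 active = inhibition at 20 µM, scaled to each plate's controls, above about 33%, limit read from the data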
# SKN-1 inh = inhibitors of C. elegans SKN-1. C. elegans VP596 Pgst-4::GFP/RFP ratio, acrylamide-induced, 24 h. inhibition, % at 21.8 µM. actives 0.49% (n = 360,000);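 active = interference check ratio from 0.5 to 1.5 plus GFP to RFP signal ratio inhibition reaching or exceeding a fixed threshold, cut at about 30% in these data, passing the limit was not always enough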
# SUMO1 PPI mod = SUMO1-SIM interaction modulation; actives 0.33% (n = 360,000); inhibition, % at 20 µM; SUMO1 binding to a labelled peptide, TR-FRET, 1 h; in the data active = inhibition above about 37%
# Target sequence (P63165 whole entry, looked up): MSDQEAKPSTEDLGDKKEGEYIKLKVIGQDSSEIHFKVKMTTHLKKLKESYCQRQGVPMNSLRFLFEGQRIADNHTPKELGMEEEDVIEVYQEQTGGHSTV
# DNMT1 confirm = confirmation of human DNMT1 inhibitors | shares compounds with DNMT1 block | DNMT1 molecular beacon HinP1I cleavage, fluorescence | inhibition, % at 10 µM | actives 8% (n = 2,300);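 active = average inhibition of at least 30% in the single-concentration confirmation test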
# DNMT1 interf = counter-screen for DNMT1 inhibitors: spectral interference | shares compounds with DNMT1 block | DNMT1 molecular beacon spectral interference counterscreen, fluorescence 485/520 | activation (fluorescence interference), % at 10 µM | actives 1% (n = 2,300) | AID 602387;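 active = activation of at least 30% at 10 µM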;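 also: DNMT1 catalytic domain with a HinP1I cleavage step and a FAM/dabcyl DNA beacon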
# Starred values were filed as active, the others as inactive; · = no result given. Sampled rows, rich in hits. Any-hit rate of the full collection: about 2.3%.
SMILES,CSN inh,MT1-MMP act inh,DNMT1 block,Rpn11 inh,SKN-1 inh,SUMO1 PPI mod,DNMT1 confirm,DNMT1 interf
O=C(O)c1ccc(N=Cc2c(O)ccc3ccccc23)cc1,-1.4,0.3,-6.3,3.5,2.9,-12.7,·,·
C=CCC[C@H](Cc1ccc(F)cc1)C(=O)OC[C@H](Cc1c[nH]c2ccccc12)NC(=O)[C@@H](CC=C)CC(=O)N[C@@H](CO)Cc1ccccc1,0.7,2.2,69.2*,3.7,-7.8,3.9,-0.1,-4.6
COC(=O)Cc1ccc(OC2(C)CCN(Cc3ccccc3)C2)cc1 (stereo not drawn),-3.5,-1.2,1.2,-5.7,22.8,1.6,·,·
Cc1ccc(OCC(=O)Nc2cccc3nsnc23)c(C)c1,3.6,-3.7,1.6,5.4,-13.9,-5.5,·,·
Cc1cc(C)c(C)c(S(=O)(=O)N2CCN(c3ncnc4ccccc34)CC2)c1C,3.1,-4.6,74.8*,4.3,-12.6,6.8,0.4,2.3
COc1cc(NC(=O)c2ccccc2)ccc1NC(=O)c1cc2ccccc2o1,2.8,2.3,24.7,-2.1,21.4,-9.4,·,·
COc1ccc(NC(=O)c2cc(-c3ccco3)nc3ccccc23)cc1S(=O)(=O)N1CCOCC1,39.6,-0.5,63.5*,0.7,6.6,0.1,20.7,0.0
CC(C)C(NC(=O)c1ccc2c(c1)OCO2)C(=O)N/N=C/c1cccs1 (stereo not drawn),-2.2,0.8,59.8*,-7.8,2.8,-5.1,1.3,-0.1
O=C(Nc1nnc(-c2ccccc2)s1)c1ccc(F)cc1,2.1,-2.7,71.9*,1.7,-9.3,-2.0,2.0,0.5
Cc1ccc(S(=O)(=O)N2[C@@H](Cc3ccccc3)CO[C@H]2CC(=O)c2ccc(F)cc2)cc1,0.3,-6.3,·,·,-7.0,-1.8,·,·
COc1ccc(N2Cc3cccc(C(=O)O)c3C2=O)cc1,31.5,3.2,87.2*,-7.0,-2.6,15.5,14.6,-0.7
O=C(NC1CC1)C1CCN(S(=O)(=O)c2cc([N+](=O)[O-])ccc2Cl)CC1,27.2,1.0,89.7*,-26.9,-3.3,-11.5,6.0,-1.8
CSc1nc(C)cc(OCCNS(=O)(=O)c2cc(C)ccc2C)n1,-0.6,9.5,67.0*,-7.4,-9.0,1.4,0.4,5.8
COc1cc(F)ccc1-c1csc(C(C)(O)c2ccc(F)c(F)c2)n1 (stereo not drawn),-3.3,0.0,-11.1,2.7,7.1,-0.7,·,·
CCCCc1nc2sc3c(SCC(=O)NCc4ccco4)ncnc3c2c2c1CCC2,13.7,-2.0,78.2*,4.2,5.7,-110.6,6.0,4.8
c1ccc(CSc2nnc(-c3cccnc3)o2)cc1,-1.4,-6.3,1.5,-2.0,-2.3,-4.0,·,·
O=C(CSc1nc2cc(Cl)ccc2s1)NC(=O)NCc1ccco1,12.6,1.5,53.8*,-10.0,-4.6,0.6,6.5,2.8
COc1ccc(/C=C2\C(=O)NC(=O)c3ccccc32)cc1OC,16.4,0.2,74.2*,-6.8,-3.3,7.6,-1.7,1.1
O=C(NCc1ccc(F)cc1)C1CCCN1S(=O)(=O)c1ccc(F)cc1 (stereo not drawn),-3.3,0.6,6.5,-3.9,-1.3,7.4,·,·
CCCCCOc1ccc(C(=O)CCC(=O)NC(C)c2ccc(S(N)(=O)=O)cc2)cc1 (stereo not drawn),1.4,-1.0,74.9*,2.4,-5.4,9.9,2.3,2.1
Cc1ccc(-c2cc(C(=O)Nc3ccc(S(=O)(=O)N4CC(C)OC(C)C4)cc3)[nH]n2)c(O)c1 (stereo not drawn),5.2,4.7,123.8*,30.8,-15.9,6.7,4.1,0.1
CC(C)(C)c1ccc(C(=O)N2CCC2(C)C(=O)Nc2cccc3ncccc23)cc1 (stereo not drawn),4.4,-0.1,0.8,0.2,9.4,-1.0,·,·
COc1cccc(Nc2nc(C(N)Cc3ccc(Cl)cc3)cs2)n1 (stereo not drawn),1.6,-8.0,-1.1,-11.0,20.6,-64.2,·,·
Cc1ccc(O)c(-c2cc(C(=O)Nc3ccc(S(=O)(=O)N4CC(C)OC(C)C4)cc3)[nH]n2)c1 (stereo not drawn),0.2,7.7,-11.6,6.0,2.5,3.7,·,·
CCOC(=O)C1CCCN(C(=O)c2ccc(SC(F)(F)F)cc2)CC1 (stereo not drawn),-5.1,2.2,2.2,8.3,-2.2,-4.5,·,·
SMILES,CSN inh,MT1-MMP act inh,DNMT1 block,Rpn11 inh,SKN-1 inh,SUMO1 PPI mod,DNMT1 confirm,DNMT1 interf
O=C(O)c1ccc2c3c(cccc13)C(=O)N(c1ccccc1)C2=O,14.9,-12.5,62.9*,-3.4,4.8,-2.9,1.9,-1.5
Cc1cn([C@H]2C[C@H](O)[C@@H](/C=C/C(=O)NCCC(C)C)O2)c(=O)[nH]c1=O,-0.2,1.8,-2.3,7.7,3.4,2.1,·,·
O=C(CN1C(=O)/C(=C/c2ccco2)SC1=S)NC1CCS(=O)(=O)C1 (stereo not drawn),20.6,13.5,75.9*,1.8,13.7,30.9,2.9,-1.0
COc1ccccc1NC(=O)NNC(=O)c1ccc2c(c1)NC(=O)C(C)(C)O2,1.0,·,8.3,-2.4,-6.8,3.6,·,·
COc1cc2ccc(CC(N)=O)cc2cc1OC,-0.4,1.2,51.8*,11.2,-8.7,7.8,-1.2,-1.2
CCOc1c2ccc(C(=O)NCc3ccc(OC(F)(F)F)cc3)cc2nn1CC,-4.7,-2.8,-1.0,-5.3,27.0,-5.7,·,·
Cc1ccc2c(CC(=O)OCc3cc(=O)n4c(n3)sc3ccccc34)coc2c1,13.8,10.5,104.8*,2.0,12.0,3.6,5.4,5.8
Cc1ccc(NC(=O)c2cc(-c3ccco3)nc3ccccc23)cc1S(=O)(=O)N1CCOCC1,37.4*,-1.2,68.3*,13.5,-3.7,0.7,10.4,2.8
COc1ccc2c(c1)C1=NN(/C(C)=C\C(C)=O)C(c3ccccc3)C1CC2 (stereo not drawn),8.6,-16.9,-19.8,25.9,12.4,-11.6,·,·
O=C(NCc1cccc(C(F)(F)F)c1)c1csc([C@H]2C[C@H](O)[C@@H](CO)O2)n1,-1.0,-4.9,-3.8,-1.3,3.2,1.3,·,·
COc1cc2oc3ccccc3c2cc1N(CC(=O)N(C)C)S(=O)(=O)c1ccc(C)cc1,4.7,-1.4,-0.6,-5.9,-13.9,-0.2,·,·
CCOc1ccc(NC(=O)CN(C)C(=O)c2cc3c(s2)CCC3)cc1OCC,22.6,5.5,93.5*,4.2,1.3,16.2,14.8,-2.2
CC1(OC(=O)C2CCCC2)C(=O)C=C2C=C(c3ccsc3)OC=C2C1=O (stereo not drawn),34.7,2.5,-5.5,28.2,23.3,25.3,·,·
